Data from ChEMBL document CHEMBL4765392, “Development of coumarine derivatives as potent anti-filovirus entry inhibitors targeting viral glycoprotein” (Eur J Med Chem, 2020).

Columns and labels:
[1] = Inhibition of envelope glycoprotein in HIV pseudotyped Zaire Ebolavirus infected in human A549 cells assessed as reduction in virus entry measured after 48 hrs by luciferase reporter gene assay; format: cell-based; settings: A549, 48 h
Outline: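 A549 cells (5000/well, seeded 24 h prior) incubated 48 h with 3-fold serial compound dilutions premixed with HIV-backbone luciferase pseudovirions bearing EBOV GP. Entry quantified by luciferase signal, normalized to virus-alone cells. IC50 from logistic regression of dose-response curves.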

[2] = Cytotoxicity against human A549 cells assessed as reduction in cell viability by Celltiter-Glo assay; format: cell-based
Outline: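 Low-passage A549 cells seeded at 5000/well 24 h ahead, then exposed for 48 h to 3-fold serial compound dilutions in fresh media without virus. Viability read by CellTiter-Glo luminescence and normalized to medium-only cells. CC50 from logistic regression fit of dose-response curves.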

[3] = test system: envelope glycoprotein of Zaire Ebolavirus; test: Selectivity index, ratio of CC50 for human A549 cells to IC50 for inhibition of envelope glycoprotein in HIV pseudotyped Zaire Ebolavirus infected in human A549 cells assessed as reduction in virus entry; format: toxicity, cell-based; settings: read-out: Ratio CC50/IC50
Outline: (§1)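 IC50 wells also got HIV luciferase pseudovirions bearing MARV GP or EBOV GP, read by luciferase. CC50 wells got fresh media, read by CellTiter-Glo. Both values come from logistic dose-response fits, and the index is CC50 divided by IC50.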

[4] = test system: envelope glycoprotein of Marburgvirus; test: Selectivity index, ratio of CC50 for human A549 cells to IC50 for inhibition of envelope glycoprotein in HIV pseudotyped Marburgvirus infected in human A549 cells assessed as reduction in virus entry; format: toxicity, cell-based; settings: read-out: Ratio CC50/IC50; outline: as §1

| Structure (SMILES) | IC50 [1] | CC50 [2] | selectivity ratio [3] | selectivity ratio [4] |
| --- | --- | --- | --- | --- |
| Cc1c(Cc2ccc(-c3ccccc3C#N)cc2)c(=O)oc2cc(OCC(O)CN3CCC(C(N)=O)CC3)ccc12 (centres undefined) | 1.8 µM | 33.2 µM | 17.5 | 18.2 |
| Cc1c(Cc2ccc(OC(F)(F)F)cc2)c(=O)oc2cc(OC[C@H](O)CN3CCC(C(N)=O)CC3)ccc12 | 0.9 µM | 52 µM | 55.7 | 36.3 |
| Cc1cc(=O)oc2cc(OCC(O)CN3CCC(C(N)=O)CC3)ccc12 (centres undefined) | 9.3 µM | > 100 µM | > 10.8 | 12 |
| Cc1c(Cc2ccccc2)c(=O)oc2cc(OCC(CN3CCC(C(N)=O)CC3)Oc3ccccc3F)ccc12 (centres undefined) | 22.5 µM | 79.6 µM | 3.5 | 3.9 |
| Cc1c(Cc2ccccc2)c(=O)oc2cc(OCC(O)CN3CCC(C(N)=O)CC3)ccc12 (centres undefined) | 3.4 µM | > 100 µM | > 29.4 | 3.4 |
| Cc1c(Cc2ccc(F)cc2F)c(=O)oc2cc(OCC(O)CN3CCC(C(N)=O)CC3)ccc12 (centres undefined) | 1.2 µM | > 100 µM | > 81.1 | 23.6 |
| Cc1c(Cc2ccc(-c3ccc(Cl)cc3)cc2)c(=O)oc2cc(OCC(O)CN3CCC(C(N)=O)CC3)ccc12 (centres undefined) | 1.4 µM | 32.9 µM | 22.9 | 31.8 |
| Cc1c(Cc2ccccc2)c(=O)oc2cc(OCC(O)CNCc3cccs3)ccc12 (centres undefined) | 3.5 µM | 87.3 µM | 24.9 | 24.9 |
| COc1ccc(OC(COc2ccc3c(C)c(Cc4ccccc4)c(=O)oc3c2)CN2CCC(C(N)=O)CC2)cc1 (centres undefined) | 10.5 µM | 94.9 µM | 9.1 | 11.9 |
| Cc1cc(F)ccc1Cc1c(C)c2ccc(OCC(O)CN3CCC(C(N)=O)CC3)cc2oc1=O (centres undefined) | 1.2 µM | > 100 µM | > 81.1 | 33.3 |
| Cc1c(Cc2ccccc2)c(=O)oc2cc(OCC(CN3CCC(C(N)=O)CC3)Oc3ccc([N+](=O)[O-])cc3)ccc12 (centres undefined) | 16 µM | 94.8 µM | 5.9 | 11.5 |
| Cc1c(Cc2ccccc2C(F)(F)F)c(=O)oc2cc(OCC(O)CN3CCC(C(N)=O)CC3)ccc12 (centres undefined) | 1.6 µM | > 100 µM | > 63.8 | 33 |
| Cc1c(Cc2ccccc2)c(=O)oc2cc(OCC(O)CNCC3CC3)ccc12 (centres undefined) | 3 µM | > 100 µM | > 33.3 | 31.6 |
| Cc1c(Cc2ccccc2)c(=O)oc2cc(OCC(O)CNc3ccc(Br)cc3)ccc12 (centres undefined) | > 100 µM | > 100 µM |  | 1 |
| Cc1c(Cc2ccccc2)c(=O)oc2cc(OCC(O)CNc3nc4ccccc4[nH]3)ccc12 (centres undefined) | > 100 µM | > 100 µM |  | 1 |
| Cc1c(Cc2ccccc2)c(=O)oc2cc(OCC(O)CNCCc3cccnc3)ccc12 (centres undefined) | 1.3 µM | 27.4 µM | 20.5 | 16.4 |
| Cc1c(Cc2ccccc2)c(=O)oc2cc(OCC(O)CNC3CCOCC3)ccc12 (centres undefined) | 2.2 µM | 38.2 µM | 17.4 | 17.1 |
| Cc1c(Cc2ccccc2)c(=O)oc2cc(OCC(O)CNCc3ccccc3)ccc12 (centres undefined) | 1.3 µM | > 100 µM | > 75 | 45.5 |
| Cc1c(Cc2ccc(OC(F)(F)F)cc2)c(=O)oc2cc(OC[C@@H](O)CN3CCC(C(N)=O)CC3)ccc12 | 0.7 µM | 64.9 µM | 92.6 | 46.3 |
| Cc1c(Cc2ccc(-c3ccc(F)cc3)cc2)c(=O)oc2cc(OCC(O)CN3CCC(C(N)=O)CC3)ccc12 (centres undefined) | 1.5 µM | 19.3 µM | 13.1 | 18.1 |
| Cc1c(Cc2ccc(Cl)cc2)c(=O)oc2cc(OCC(O)CN3CCC(C(N)=O)CC3)ccc12 (centres undefined) | 2.5 µM | 40 µM | 16.3 | 13.8 |
| Cc1c(Cc2ccc(F)cc2Cl)c(=O)oc2cc(OCC(O)CN3CCC(C(N)=O)CC3)ccc12 (centres undefined) | 3.1 µM | 90.8 µM | 29 | 7.7 |
| Cc1c(Cc2ccc(F)cc2)c(=O)oc2cc(OCC(O)CN3CCC(C(N)=O)CC3)ccc12 (centres undefined) | 1.1 µM | 89.3 µM | 78.8 | 83.7 |
| Cc1c(Cc2ccccc2)c(=O)oc2cc(OCC(O)CNCCCO)ccc12 (centres undefined) | 8.9 µM | 53.4 µM | 6 | 6.3 |
